# Bioassay records: PubChem, several laboratories
# An excerpt weighted towards active compounds, which were near 2.6% of everything screened.
# PHOSPHO1 inh: PHOSPHO1 (human) inhibition; recombinant PHOSPHO1, absorbance phosphatase assay; inhibition, % at 13.3 µM; actives 1.1% (n = 290,000); in the data active = inhibition above about 60%
# Target sequence (Q8TCT1 whole entry, looked up): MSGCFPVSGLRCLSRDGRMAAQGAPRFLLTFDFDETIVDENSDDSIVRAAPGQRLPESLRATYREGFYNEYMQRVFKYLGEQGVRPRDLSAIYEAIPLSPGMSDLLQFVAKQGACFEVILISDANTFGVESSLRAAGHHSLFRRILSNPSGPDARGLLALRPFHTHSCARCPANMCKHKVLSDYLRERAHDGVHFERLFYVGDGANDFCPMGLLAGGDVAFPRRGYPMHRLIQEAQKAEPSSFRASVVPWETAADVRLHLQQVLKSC
# ARFGAP1 inhibitor: rat ARFGAP1 inhibition; Q62848; actives 0.26% (n = 360,000); Arfgap1-stimulated ARF1 GTP hydrolysis, GDP FP detection; inhibition, % at 16.5 µM; AID 651572;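 active = inhibition above a per-plate limit, mean inhibition of low control wells plus 3 SD, cut at about 25% in these data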;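 also: 0% = DMSO wells with enzyme and 100% = wells lacking Arfgap1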
# Target sequence (Q62848 1-136 limits assumed): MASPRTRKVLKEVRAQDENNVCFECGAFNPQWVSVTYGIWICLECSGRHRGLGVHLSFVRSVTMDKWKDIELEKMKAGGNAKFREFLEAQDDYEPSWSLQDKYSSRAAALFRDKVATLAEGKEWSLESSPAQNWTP
#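 Material – truncated rat Arfgap1 GAP domain · Buffer or medium – HEPES-based buffer, pH 7.5 · Reagent – human ARF1(Δ1-17)-GTP substrate · Dosing – 16.5 µM single point, 1.26% DMSO · Schedule – GTP hydrolysis reaction 2 h at 25 °C · Technique – GDP detection by fluorescence polarization · Benchmarks – No-Arfgap1 wells (100%) versus DMSO full-reaction wells (0%) · Repeats – single replicate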
# ASAP1 GAP inh: blocks human ASAP1-stimulated Arf1 GTP hydrolysis; Q9ULH1; GDP FP detection; inhibition, % at 16.5 µM; actives 0.19% (n = 360,000); AID 624377; in the data active = inhibition above about 25%;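 also: 0% = vehicle with enzyme and substrate and 100% = no enzyme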
# IMP-1 inhibitor: blocks Pseudomonas aeruginosa IMP-1 metallo-beta-lactamase. actives 0.45% (n = 290,000). inhibition, % at 5.6 µM. AID 1556. purified IMP-1, nitrocefin hydrolysis, epi-absorbance fluorescence;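 active = inhibition above the mean plus 3 SD of all compounds in the same screening run, cut at about 4.5% in these data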;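 also: 0% = IMP-1 with DMSO and 100% = DMSO wells lacking enzyme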
#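 Material – recombinant IMP-1 enzyme, purified · Amount – IMP-1 0.2 nM before substrate addition · Medium – HEPES buffer pH 7.1 with ZnSO4 and Brij 35 · Timing – 25 °C, 15 min preincubation, 25 min reaction · Measured by – plate fluorescence quenching by hydrolysis product, ex 480/em 530 nm · Read-out – percent enzyme inhibition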
# Calb FLC: affects C. albicans growth with fluconazole. C. albicans CaCi-2 (fluconazole-resistant clinical isolate) + fluconazole, Alamar Blue growth, 48 h. growth inhibition, % (concentration not given with the values). actives 0.57% (n = 300,000);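 active = growth inhibition above about 58% in most replicates, limit read from the data, passing the limit was not always enough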;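 also: all wells also contain fluconazole at 8 µg/ml as a sub-toxic cotreatment; 0% = median of DMSO wells and 100% = median of geldanamycin control wells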
# VIM-2 inh: blocks Pseudomonas aeruginosa VIM-2 metallo-beta-lactamase. purified VIM-2, nitrocefin hydrolysis, epi-absorbance fluorescence. inhibition, % at 5.6 µM. actives 0.89% (n = 290,000);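 active = inhibition above the mean of all tested compounds plus 3 SD, cutoff set per screening run, cut at about 7.5% in these data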;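 also: red hydrolysis product quenches plate fluorescence so inhibitors raise well fluorescence; 0% = enzyme with DMSO and 100% = DMSO without enzyme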
# ARFGAP1 inh conf: confirmation of rat ARFGAP1 inhibitors. shares compounds with ARFGAP1 inhibitor. ARFGAP1-stimulated ARF1 GTP hydrolysis, GDP tracer FP. inhibition, % at 16.5 µM. actives 30% (n = 890);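 active = average inhibition over triplicates above the hit cutoff set in the earlier primary screen, cut at about 25% in these data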;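 also: 0% = Arfgap1 plus ARF1-GTP with DMSO and 100% = wells lacking Arfgap1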
# Active calls of the source: *; nt = no result given.
SMILES,PHOSPHO1 inh,ARFGAP1 inhibitor,ASAP1 GAP inh,IMP-1 inhibitor,Calb FLC,VIM-2 inh,ARFGAP1 inh conf
O=C(Cn1c(=O)oc2ccccc21)Nc1ccc(Cl)cc1Cl,nt,25*,-8,-3,-2,-3,-2
OCC1(Cc2cccc(F)c2)CCN(Cc2ccc3cccc(F)c3n2)CC1,-1,25*,3,0,38,-4,2
N#Cc1ccc(S(=O)(=O)NCC2CCN(C(=O)C(=O)c3cc4ccccc4o3)CC2)cc1,nt,-5,15,nt,nt,nt,nt
O=C(NCc1ccccc1Cl)c1ccc(NC2=NC3CS(=O)(=O)CC3S2)cc1 (configuration not stated),23,27*,9,-2,-5,-1,0
COc1ccc(C=NNC(=O)NN=Cc2ccc(OC)c(OC)c2)cc1OC,nt,38*,6,nt,nt,nt,55*
CNc1nc(Nc2ccc(C)cc2C)c2sccc2n1,nt,-2,-4,nt,nt,nt,nt
S=C(NCc1ccc(Cl)cc1)NCc1ccccn1,-29,4,8,-3,-35,-4,nt
CSc1nnc([C@@H]2CCCN2C(=O)OC(C)(C)C)o1,-4,-10,6,-2,-6,-4,nt
CNC(=O)c1c(NC(=O)c2ccc(S(=O)(=O)N3CC(C)OC(C)C3)cc2)sc2c1CCN(C(C)C)C2 (configuration not stated),27,26*,1,0,2,1,3
Cc1c(OCC(=O)C(C)(C)C)ccc2c3c(c(=O)oc12)CCCC3,-37,3,4,-4,-5,5,nt
COc1ccc(C(=O)Nc2ccccc2C(=O)Nc2ccc(C(=O)O)cc2)cc1,9,-1,2,-6,16,-2,nt
O=C(N/N=C/C=C\c1ccccc1[N+](=O)[O-])c1cc(-c2ccc3ccccc3c2)n[nH]1,-31,30*,-2,-8,26,-4,22
CC(C)C(=O)Nc1cc2c3c(c1)CCC(=O)N3CCC2,40,25*,-13,-1,1,0,-9
O=C(NCc1ccccc1)C(c1ccncc1)n1c(=O)c(-c2cc3ccccc3[nH]2)nc2ccccc21 (configuration not stated),nt,25*,13,nt,nt,nt,21
CCCNC(=O)Cn1cnc2sc(C(=O)N3CCN(c4ccc(F)cc4)CC3)c(C)c2c1=O,2,26*,6,-4,-7,-3,4
COC(=O)[C@]12C[C@H](CC(=O)NCC3CCCCC3)C(=O)N(Cc3ccccc3)C1=C[C@H](C(C)C)O[C@@H]2C1CC1,nt,2,14,nt,nt,nt,nt
OC(c1ccc(-c2ccccc2)cc1)c1ncc(-c2ccc(C(F)(F)F)cc2)[nH]1 (configuration not stated),nt,39*,7,nt,nt,nt,22
CCCCCCCCN1C(=O)[C@@H](CC(=O)N2CCN(C(=O)c3ccco3)CC2)C[C@@]2(C(=O)OC)C1=C[C@H](C1CCCC1)O[C@@H]2C,nt,-3,0,nt,nt,nt,nt
O=C(CNC(=O)c1ccc(Br)o1)Nc1cccc(-c2cnc3ccccc3n2)c1,-2,25*,-6,-1,-18,-1,4
COc1ccc(/C=C2\CCc3c2nc2ccccc2c3C(=O)O)cc1OC,25,4,2,2,-11,-1,nt
C=CCOC(=O)c1ccc(N2CCN(c3ccccc3)CC2)nc1,33,40*,12,-1,-20,2,-1
Oc1nc(Nc2cccc(Cl)c2)sc1/C=C1\C=Nc2ccccc21,-36,25*,19,-4,-1,-2,21
COCCN(Cc1ccc(C)cc1)C(=O)[C@@H](Cc1ccccc1)NC(=O)[C@H]1O[C@@H](n2ccc(=O)[nH]c2=O)[C@H](O)[C@@H]1O,nt,0,-11,nt,nt,nt,nt
CCCOc1ccc(-c2cc(C(=O)NCC3CCCO3)c3ccccc3n2)cc1 (configuration not stated),47,27*,-22,-1,-11,-2,7
O=C(O)c1ccc(CSc2nc3ccccc3[nH]2)cc1,-1,29*,-16,-4,18,-3,-3
CN(CCO)C(=O)c1nc[nH]c1C(=O)N1CCN(c2ccccc2)CC1,nt,0,7,nt,nt,nt,nt
